Results published in ChEMBL document CHEMBL1275561, “In vitro activities of doripenem, a new broad-spectrum carbapenem, against recently collected clinical anaerobic isolates, with emphasis on the Bacteroides fragilis group” (2008).
In brackets after ≈: the same amount, converted by molar mass.

Key:
Type in all cases: functional
[1] = system: Parabacteroides distasonis; test: Antimicrobial activity against Bacteroides distasonis by agar dilution method
Procedure, shortened: (§1)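 CLSI agar dilution on enriched brucella agar (5% lysed defibrinated sheep blood, 1 μg/ml vitamin K1), with drug plates made on the test day. Log-phase cells were adjusted to 0.5 McFarland, and about 10^5 CFU/spot was delivered by Steers replicator. Plates were incubated anaerobically at 37°C for 48 h. MIC was the lowest concentration giving a marked growth change versus the control plate. Controls were B. fragilis ATCC 25285 and B. thetaiotaomicron ATCC 29741.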

[2] = system: Bacteroides caccae; test: Antimicrobial activity against Bacteroides caccae assessed as resistant isolates by agar dilution method
Procedure, shortened: (§2)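 CLSI agar dilution on enriched brucella agar (5% lysed defibrinated sheep blood, 1 μg/ml vitamin K1), plates made on test day. Log-phase inocula adjusted to 0.5 McFarland; about 10^5 CFU/spot by Steers replicator. Incubated anaerobically at 37°C for 48 h. MIC was the lowest concentration giving a marked change in growth versus the drug-free control plate. Resistance rates used CLSI anaerobe breakpoints. Controls were B. fragilis ATCC 25285 and B. thetaiotaomicron ATCC 29741.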

[3] = system: Bacteroides caccae; test: Antimicrobial activity against Bacteroides caccae by agar dilution method; procedure, shortened: as §1
[4] = system: Parabacteroides distasonis; test: Antimicrobial activity against Bacteroides distasonis assessed as resistant isolates by agar dilution method; procedure, shortened: as §2
[5] = system: Bacteroides fragilis; test: Antimicrobial activity against Bacteroides fragilis by agar dilution method; procedure, shortened: as §1
[6] = system: Bacteroides fragilis; test: Antimicrobial activity against Bacteroides fragilis assessed as resistant isolates by agar dilution method; procedure, shortened: as §2
[7] = system: Bacteroides ovatus; test: Antimicrobial activity against Bacteroides ovatus by agar dilution method; procedure, shortened: as §1
[8] = system: Bacteroides ovatus; test: Antimicrobial activity against Bacteroides ovatus assessed as resistant isolates by agar dilution method; procedure, shortened: as §2
[9] = system: Bacteroides thetaiotaomicron; test: Antimicrobial activity against Bacteroides thetaiotaomicron by agar dilution method; procedure, shortened: as §1
[10] = system: Bacteroides thetaiotaomicron; test: Antimicrobial activity against Bacteroides thetaiotaomicron assessed as resistant isolates by agar dilution method; procedure, shortened: as §2
[11] = system: Bacteroides uniformis; test: Antimicrobial activity against Bacteroides uniformis by agar dilution method; procedure, shortened: as §1
[12] = system: Bacteroides uniformis; test: Antimicrobial activity against Bacteroides uniformis assessed as resistant isolates by agar dilution method; procedure, shortened: as §2
[13] = system: Phocaeicola vulgatus; test: Antimicrobial activity against Bacteroides vulgatus by agar dilution method; procedure, shortened: as §1
[14] = system: Phocaeicola vulgatus; test: Antimicrobial activity against Bacteroides vulgatus assessed as resistant isolates by agar dilution method; procedure, shortened: as §2
[15] = system: Bacteroides eggerthii; test: Antimicrobial activity against Bacteroides eggerthii by agar dilution method; procedure, shortened: as §1
[16] = system: Bacteroides eggerthii; test: Antimicrobial activity against Bacteroides eggerthii assessed as resistant isolates by agar dilution method; procedure, shortened: as §2
[17] = system: Parabacteroides merdae; test: Antimicrobial activity against Bacteroides merdae by agar dilution method; procedure, shortened: as §1
[18] = system: Parabacteroides merdae; test: Antimicrobial activity against Bacteroides merdae assessed as resistant isolates by agar dilution method; procedure, shortened: as §2
[19] = system: Bacteroides nordii; test: Antimicrobial activity against Bacteroides nordii by agar dilution method; procedure, shortened: as §1
[20] = system: Bacteroides nordii; test: Antimicrobial activity against Bacteroides nordii assessed as resistant isolates by agar dilution method; procedure, shortened: as §2
[21] = system: Clostridioides difficile; test: Antimicrobial activity against Clostridium difficile by agar dilution method
[22] = system: Clostridium perfringens; test: Antimicrobial activity against Clostridium perfringens by agar dilution method
[23] = system: [Clostridium] innocuum; test: Antimicrobial activity against Clostridium innocuum by agar dilution method
[24] = system: [Clostridium] innocuum; test: Antimicrobial activity against Clostridium innocuum assessed as resistant isolates by agar dilution method; settings: pooled result: one value given for 4 cell lines, strains, targets or settings
[25] = system: Clostridium paraputrificum; test: Antimicrobial activity against Clostridium paraputrificum by agar dilution method
[26] = system: Clostridium subterminale; test: Antimicrobial activity against Clostridium subterminale by agar dilution method
[27] = system: Clostridium tertium; test: Antimicrobial activity against Clostridium tertium by agar dilution method
[28] = system: Finegoldia magna; test: Antimicrobial activity against Finegoldia magna by agar dilution method
Procedure, shortened: (§3)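 Gram-positive anaerobes were tested by CLSI agar dilution on brucella agar enriched with 5% lysed defibrinated sheep blood and 1 μg/ml vitamin K1. Inoculum was log-phase growth at 0.5 McFarland, about 10^5 CFU/spot by replicator. Incubation was anaerobic, 37°C, 48 h. MIC was the lowest concentration with a marked growth change versus the drug-free plate. Eubacterium lentum ATCC 43055 was the control, and tests were repeated if it fell outside the CLSI range.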

[29] = system: Finegoldia magna; test: Antimicrobial activity against Finegoldia magna assessed as resistant isolates by agar dilution method
Procedure, shortened: (§4)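 Agar dilution following CLSI on brucella agar with 5% lysed defibrinated sheep blood and 1 μg/ml vitamin K1, plates made on test day. Log-phase cells at 0.5 McFarland, about 10^5 CFU/spot by Steers replicator, 48 h anaerobic at 37°C. MIC read as the lowest concentration causing a marked growth change versus control. Resistance counted by CLSI anaerobe breakpoints. Eubacterium lentum ATCC 43055 served as control.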

[30] = system: Peptoniphilus asaccharolyticus; test: Antimicrobial activity against Peptoniphilus asaccharolyticus by agar dilution method; procedure, shortened: as §3
[31] = system: Peptoniphilus asaccharolyticus; test: Antimicrobial activity against Peptoniphilus asaccharolyticus assessed as resistant isolates by agar dilution method; settings: pooled result: one value given for 4 cell lines, strains, targets or settings; procedure, shortened: as §4
[32] = system: Parvimonas micra; test: Antimicrobial activity against Micromonas micros by agar dilution method; procedure, shortened: as §3
[33] = system: Anaerococcus prevotii; test: Antimicrobial activity against Anaerococcus prevotii by agar dilution method; procedure, shortened: as §3
[34] = system: Peptostreptococcus sp.; test: Antimicrobial activity against Peptostreptococcus sp. by agar dilution method
Procedure, shortened: (§5)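 Log-phase isolates were adjusted to 0.5 McFarland, and about 10^5 CFU/spot was delivered by Steers replicator. Plates were incubated anaerobically at 37°C for 48 h. MIC was the lowest concentration giving a marked growth change versus the control plate. Eubacterium lentum ATCC 43055 was the QC strain, with repeats when out of range.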

[35] = system: Cutibacterium acnes; test: Antimicrobial activity against Propionibacterium acnes by agar dilution method; procedure, shortened: as §5
[36] = system: Cutibacterium acnes; test: Antimicrobial activity against Propionibacterium acnes assessed as resistant isolates by agar dilution method; procedure, shortened: as §4
[37] = system: Propionibacterium; test: Antimicrobial activity against Propionibacterium sp. by agar dilution method; procedure, shortened: as §5
[38] = system: Propionibacterium; test: Antimicrobial activity against Propionibacterium sp. assessed as resistant isolates by agar dilution method; procedure, shortened: as §4

## CCC[C@@H]1C[C@@H](C(=O)N[C@@H]([C@H]2O[C@H](SC)[C@H](O)[C@@H](O)[C@H]2O)[C@H](C)Cl)N(C)C1 [CLINDAMYCIN]
[1]
  MIC50: 1 µg/mL (≈ 2.35 µM)
  MIC90: 128 µg/mL (≈ 301 µM)
[2]
  Activity: 31.3%
[3]
  MIC50: 1 µg/mL (≈ 2.35 µM)
  MIC90: 128 µg/mL (≈ 301 µM)
[4]
  Activity: 13.3%
[5]
  MIC: 0.5 µg/mL (≈ 1.18 µM)
  MIC50: 0.5 µg/mL (≈ 1.18 µM)
  MIC90: 128 µg/mL (≈ 301 µM)
[6]
  Activity: 29.3%
[7]
  MIC50: 2 µg/mL (≈ 4.71 µM)
  MIC90: 128 µg/mL (≈ 301 µM)
[8]
  Activity: 42.9%
[9]
  MIC50: 2 µg/mL (≈ 4.71 µM)
  MIC90: 128 µg/mL (≈ 301 µM)
[10]
  Activity: 34.6%
[11]
  MIC50: 2 µg/mL (≈ 4.71 µM)
  MIC90: 128 µg/mL (≈ 301 µM)
[12]
  Activity: 3.8%
[13]
  MIC: 0.5 µg/mL (≈ 1.18 µM)
  MIC50: 0.5 µg/mL (≈ 1.18 µM)
  MIC90: 128 µg/mL (≈ 301 µM)
[14]
  Activity: 32.3%
[15]
  MIC50: 1 µg/mL (≈ 2.35 µM)
  MIC90: 8 µg/mL (≈ 18.8 µM)
[16]
  Activity: 20%
[17]
  MIC50: 1 µg/mL (≈ 2.35 µM)
  MIC90: 8 µg/mL (≈ 18.8 µM)
[18]
  Activity: 20%
[19]
  MIC50: 1 µg/mL (≈ 2.35 µM)
  MIC90: 8 µg/mL (≈ 18.8 µM)
[20]
  Activity: 20%
[21]
  MIC: 1 µg/mL (≈ 2.35 µM)
[22]
  MIC50: 0.25 µg/mL (≈ 0.588 µM)
  MIC90: 2 µg/mL (≈ 4.71 µM)
[23]
  MIC50: 2 µg/mL (≈ 4.71 µM)
  MIC90: 32 µg/mL (≈ 75.3 µM)
[24]
  Activity: 22.2%
[25]
  MIC50: 2 µg/mL (≈ 4.71 µM)
  MIC90: 32 µg/mL (≈ 75.3 µM)
[26]
  MIC50: 2 µg/mL (≈ 4.71 µM)
  MIC90: 32 µg/mL (≈ 75.3 µM)
[27]
  MIC50: 2 µg/mL (≈ 4.71 µM)
  MIC90: 32 µg/mL (≈ 75.3 µM)
[28]
  MIC50: 0.5 µg/mL (≈ 1.18 µM)
  MIC90: 32 µg/mL (≈ 75.3 µM)
[29]
  Activity: 20%
[30]
  MIC50: 0.25 µg/mL (≈ 0.588 µM)
  MIC90: 32 µg/mL (≈ 75.3 µM)
[31]
  Activity: 12.2%
[32]
  MIC50: 0.25 µg/mL (≈ 0.588 µM)
  MIC90: 32 µg/mL (≈ 75.3 µM)
[33]
  MIC50: 0.25 µg/mL (≈ 0.588 µM)
  MIC90: 32 µg/mL (≈ 75.3 µM)
[34]
  MIC50: 0.25 µg/mL (≈ 0.588 µM)
  MIC90: 32 µg/mL (≈ 75.3 µM)
[35]
  MIC: 0.25 µg/mL (≈ 0.588 µM)
  MIC50: 0.25 µg/mL (≈ 0.588 µM)
  MIC90: 0.5 µg/mL (≈ 1.18 µM)
[36]
  Activity: 5.6%
[37]
  MIC: 0.25 µg/mL (≈ 0.588 µM)
  MIC50: 0.25 µg/mL (≈ 0.588 µM)
  MIC90: 2 µg/mL (≈ 4.71 µM)
[38]
  Activity: 7.7%
